# Source: PubChem BioAssay
# The source made the active and inactive calls. Unless noted, no stated cut-off is given here; in the data, active means inhibition above about 30%; inactive means the rest.
# Tests used:
# [1] = SK-BR-3 cell growth inhibitors, pilot screen, 24 h, human (AID 572;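 active means viability at or below 10% of carrier control in both of two separate runs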;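 further: compound exposure lasted between 18 and 24 h rather than exactly 24 h; 100% = carrier-treated control wells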); details: SK-BR-3 viability, CellTiter-Glo luminescence, at 10 µM, stronger effect = lower value
# [2] = HUVEC growth inhibition – cell-based, human, primary screen (AID 575;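 active means viability at or below 30% in both replicate assays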;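 further: 100% = median of untreated cell wells with 0.1% DMSO on each plate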); details: HUVEC proliferation, CellTiter-Glo luminescence, 72 h; at 10 µM; stronger effect = lower value
# Method in brief: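 Assay system: Primary human umbilical vein endothelial cells | Quantity: 1250 cells per well | Medium: Supplemented EBM, 2% fetal bovine serum | Detection: CellTiter-Glo luminescence measuring cellular ATP | Read-out: % viability vs DMSO wells | Plate: Collagen-coated 384-well format | Times: 72 h exposure, 37 °C, 5% CO2, 30 min RT equilibration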
# [3] = growth inhibitors of H69AR lung tumor, primary screen, human, duplicate replicates (AID 580;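 active means viability at or under a set limit in both replicates, limit being median viability minus 3 SD, cut at about 48% in these data, passing the limit was not always enough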;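 further: 100% = mean luminescence of untreated wells and 0% = no signal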); details: H69AR lung tumor cells viability, ATP luminescence, 72 h; at 10 µM; stronger effect = lower value
# [4] = reversal of MRP1-mediated doxorubicin resistance, pilot screen, H69AR cells, doxorubicin co-treatment (AID 601;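 active means viability loss from added drug above about 55%, and viability with drug at most 40%, in both replicates, limit read from the data, passing the limit was not always enough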); details: CellTiter-Glo, 72 h, at 10 µM; for differential viability (reversal): stronger effect = higher value
# [5] = 384-well plate pilot, post-Golgi transport modulator project, inhibition of yeast transport mutant growth (AID 636; in the data active means inhibition above about 31%); details: absorbance 615 nm, about 18 h, stronger effect = higher value
# [6] = growth suppression of yeast trafficking mutant, preliminary HTS, modulators of trafficking downstream of Golgi apparatus project, 1536-format plate, OD 615 nm (AID 637); details: yeast transport mutant growth, absorbance 615 nm, 18 h; stronger effect = higher value
# [7] = H69AR cells + 2 uM doxorubicin, measured here: viability with 2 uM doxorubicin, stronger effect = lower value
# [8] = H69AR cells, compound alone cytotoxicity
SMILES,viability [1],viability [2],viability [3],differential viability (reversal) ([4]; H69AR cells + 2 uM doxorubicin),"viability [4, 7] [%]","viability [4, 8] [%]",inhibition [5],inhibition [6]
Cc1cc(C)nc(SCc2nnc(SCC(=O)Nc3ncc(C)s3)n2Cc2ccco2)n1,91% (inactive),97.1% (inactive),90.4% (inactive),7.87% (inactive),82.6,90.4,-7.87% (inactive),-5.09% (inactive)
COC(=O)c1ccccc1OCC(=O)NC1CCCCC1,96% (inactive),106% (inactive),90.2% (inactive),-1.72% (inactive),91.9,90.2,-5.21% (inactive),-6.77% (inactive)
CCOC(=O)C1CCN(C(=O)COc2ccc(S(=O)(=O)NC(C)C)cc2Cl)CC1,99.5% (inactive),100% (inactive),90.4% (inactive),-15.3% (inactive),106,90.4,0.66% (inactive),24.5% (inactive)
COc1ccc(-c2noc(CSc3nc4ccccc4c(=O)n3-c3ccccc3)n2)cc1OC,69% (inactive),110% (inactive),87.1% (inactive),6.39% (inactive),80.7,87.1,-9.04% (inactive),-0.55% (inactive)
CCc1ccccc1NC(=O)c1ccoc1C,102% (inactive),107% (inactive),101% (inactive),10.8% (inactive),90.2,101,1.78% (inactive),4.19% (inactive)
CCN(C(=O)c1cccs1)c1nnc(-c2ccncc2)s1,105% (inactive),120% (inactive),92.5% (inactive),7.03% (inactive),85.5,92.5,-3.33% (inactive),2.91% (inactive)
CCCNC(=O)N1CCN(S(=O)(=O)c2ccc(C)c(C)c2)CC1,85% (inactive),112% (inactive),95% (inactive),-0.65% (inactive),95.7,95,3.42% (inactive),0% (inactive)
N#CC1=C(N)C(C#N)(C#N)[C@H](c2ccsc2)[C@H]2COCC=C12,126% (inactive),96% (inactive),97.4% (inactive),2.33% (inactive),95.1,97.4,-6.03% (inactive),2.58% (inactive)
Cc1nc2ccc(S(=O)(=O)NCC(=O)N3CCc4ccccc4C3)cc2s1,87% (inactive),106% (inactive),93.5% (inactive),6.91% (inactive),86.6,93.5,2.47% (inactive),3.11% (inactive)
O=C(CN(CC1CCCO1)S(=O)(=O)c1ccc(S(=O)(=O)NC2CC2)cc1)Nc1ccccc1 (stereo not drawn),109% (inactive),96.9% (inactive),95.3% (inactive),-1.47% (inactive),96.8,95.3,-2% (inactive),-9.27% (inactive)
O=C(CSc1nnc(-c2ccccc2Br)o1)Nc1cccc2ccccc12,89% (inactive),101% (inactive),105% (inactive),24.2% (inactive),81.2,105,0.39% (inactive),-4.43% (inactive)
CC(=O)Nc1ccc(N=Cc2nc(-c3ccc(C)cc3)oc2O)cc1,102% (inactive),96.2% (inactive),94.5% (inactive),1.61% (inactive),92.9,94.5,0% (inactive),-1.8% (inactive)
CC(=O)Nc1c(I)c(NC(C)=O)c(I)c(C(=O)O)c1I,89% (inactive),98.4% (inactive),103% (inactive),1.03% (inactive),102,103,-0.13% (inactive),-3% (inactive)
COc1ccccc1NC(=O)N(Cc1ccco1)Cc1cc2cccc(C)c2[nH]c1=O,90% (inactive),70.9% (inactive),75.8% (inactive),1.06% (inactive),74.7,75.8,-8.27% (inactive),-1.45% (inactive)
CCOC(=O)c1cc(-c2ccccc2)sc1N,129% (inactive),71.1% (inactive),81.3% (inactive),3.5% (inactive),77.8,81.3,-6% (inactive),-2% (inactive)
C/C=C(\CS(=O)(=O)c1ccccc1)S(=O)(=O)c1ccccc1,110% (inactive),85.1% (inactive),6.84% (active),-0.38% (inactive),7.22,6.84,-0.91% (inactive),-4.26% (inactive)
COC(=O)c1ccc2c(c1)nc(C)n2CCO,104% (inactive),118% (inactive),99.4% (inactive),9.26% (inactive),90.1,99.4,-3.78% (inactive),-2% (inactive)
O=C(CCN1C(=O)c2ccccc2C1=O)N1CCN(C(=O)c2ccccc2)CC1,106% (inactive),108% (inactive),101% (inactive),8.3% (inactive),92.3,101,-3.25% (inactive),4.59% (inactive)

SMILES,viability [1],viability [2],viability [3],differential viability (reversal) ([4]; H69AR cells + 2 uM doxorubicin),"viability [4, 7] [%]","viability [4, 8] [%]",inhibition [5],inhibition [6]
Cc1cc(=O)c2n(Cc3ccccc3Cl)nc[n+]2[nH]1,115% (inactive),100% (inactive),97.1% (inactive),8.77% (inactive),88.3,97.1,-4.4% (inactive),0% (inactive)
Cc1ccc(S(=O)(=O)N2CCCN(S(=O)(=O)C3CCS(=O)(=O)C3)CC2)cc1 (stereo not drawn),124% (inactive),101% (inactive),99.1% (inactive),8.77% (inactive),90.4,99.1,-7.2% (inactive),1.09% (inactive)
COc1ccccc1OCc1ccc(C(=O)N2CCN(C(=O)c3ccco3)CC2)cc1,116% (inactive),111% (inactive),99.2% (inactive),5.35% (inactive),93.9,99.2,-4.13% (inactive),-9.82% (inactive)
O=C(C1CCCN(S(=O)(=O)c2cccc3nonc23)C1)N1CCC(Cc2ccccc2)CC1 (stereo not drawn),103% (inactive),34.9% (inactive),71.3% (inactive),16% (inactive),55.2,71.3,-4.21% (inactive),-7.17% (inactive)
N#CC1=C(N)N2C(=C(C#N)C13CCCCC3)SC1CCCCC12O (stereo not drawn),72% (inactive),88.2% (inactive),76.1% (inactive),6.71% (inactive),69.4,76.1,-3.01% (inactive),8.91% (inactive)
O=C(Nc1ccc(Cl)cc1C(=O)O)c1ccc2c(c1)C(=O)N(Cc1ccco1)C2=O,72% (inactive),86.6% (inactive),93.3% (inactive),8.62% (inactive),84.7,93.3,-8.49% (inactive),0.48% (inactive)
Cc1nn(C)cc1C1C2=C(CC(C)(C)CC2=O)OC2=C1C(=O)CC(C)(C)C2,74% (inactive),110% (inactive),89.8% (inactive),-5.79% (inactive),95.6,89.8,-6.62% (inactive),0.18% (inactive)
CCC(=O)Nc1nn(C)c2nc3c(C)cccc3cc12,92% (inactive),105% (inactive),104% (inactive),17.2% (inactive),86.4,104,-3.47% (inactive),-4.18% (inactive)
N#Cc1c(-c2ccc3c(c2)OCO3)csc1N,96% (inactive),83.9% (inactive),95.2% (inactive),1.51% (inactive),93.7,95.2,3.29% (inactive),4.73% (inactive)
C=CCn1cnc2c(c1=O)c1nc3ccccc3nc1n2-c1ccc(C)cc1,105% (inactive),97.2% (inactive),86.9% (inactive),-6.75% (inactive),93.7,86.9,-5.48% (inactive),-1.61% (inactive)
Cc1cccc(CC(=O)Nc2c3c(nn2-c2cccc(Cl)c2)CS(=O)C3)c1 (stereo not drawn),104% (inactive),88.9% (inactive),85.2% (inactive),-10.9% (inactive),96.1,85.2,1.3% (inactive),-6.72% (inactive)
Cc1cccc(NC(=O)c2cc(NC(=O)c3ccco3)ccc2Cl)n1,101% (inactive),77.2% (inactive),95.4% (inactive),0.16% (inactive),95.3,95.4,-1.56% (inactive),7.21% (inactive)
Cc1ccc(-c2nn(-c3ccccc3)cc2/C=C(\C#N)c2cccc(C#N)c2)o1,71% (inactive),92% (inactive),71.6% (inactive),-1.65% (inactive),73.3,71.6,-9.32% (inactive),5.27% (inactive)
CC(=O)OCC[N+](C)(C)C,102% (inactive),96.7% (inactive),92.5% (inactive),-8.23% (inactive),101,92.5,1.95% (inactive),-2.5% (inactive)
NS(=O)(=O)c1ccc(C(=O)O)cc1,92% (inactive),93.4% (inactive),99% (inactive),11.6% (inactive),87.5,99,5.45% (inactive),-5.33% (inactive)
COCCn1c(C)cc(C(=O)COC(=O)c2ccc(N3CCCC3=O)cc2)c1C,95% (inactive),88.4% (inactive),92.3% (inactive),8.88% (inactive),83.4,92.3,-4.8% (inactive),2.18% (inactive)
COc1ccc(C2C(C(=O)c3sc(C)nc3C)=C(O)C(=O)N2CCN(C)C)cc1 (stereo not drawn),106% (inactive),106% (inactive),93.1% (inactive),12.4% (inactive),80.7,93.1,-8% (inactive),4.36% (inactive)
N#CCC(=O)N1CCn2c1nc1ccccc12,99% (inactive),95% (inactive),87.7% (inactive),-0.78% (inactive),88.5,87.7,0.13% (inactive),0.33% (inactive)
